Reference: PubChem BioAssay AID602285 (Broad Institute, 2012)
The source made the active and inactive calls.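 Rule for the calls: active = AC50 at or below twice the top valid dose for that sample, with falling signal; inconclusive = flat curve with inhibition of 30 to 70%, or poor fit; inactive = activity in the wrong direction, plus the rest.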

Biological target: Scavenger receptor class B member 1 (Mus musculus) (UniProt Q61009)
Test: inhibitors of HDL uptake via mouse SR-BI, dose response, ldlA[mSR-BI] CHO cells, fluorescence plate reader, dry powder, set 8 (AID 602285)
Conditions: DiI-HDL uptake fluorescence, 3 h
In short: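 Assay system: ldlA[mSR-BI] cells, LDL receptor-deficient CHO line overexpressing murine SR-BI; Buffer or medium: Ham's F12, fatty acid-free BSA, HEPES pH 7.4; Dosing: pin-transferred compound series; Times: 3 h uptake at 37 °C; Measured by: bottom-read DiI fluorescence after PBS washes, excitation 550 nm, emission 595 nm; Controls: DMSO as neutral control, BLT-1 as inhibitor control.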

Scavenger receptor class B member 1 (Mus musculus), sequence (Q61009 whole entry, looked up): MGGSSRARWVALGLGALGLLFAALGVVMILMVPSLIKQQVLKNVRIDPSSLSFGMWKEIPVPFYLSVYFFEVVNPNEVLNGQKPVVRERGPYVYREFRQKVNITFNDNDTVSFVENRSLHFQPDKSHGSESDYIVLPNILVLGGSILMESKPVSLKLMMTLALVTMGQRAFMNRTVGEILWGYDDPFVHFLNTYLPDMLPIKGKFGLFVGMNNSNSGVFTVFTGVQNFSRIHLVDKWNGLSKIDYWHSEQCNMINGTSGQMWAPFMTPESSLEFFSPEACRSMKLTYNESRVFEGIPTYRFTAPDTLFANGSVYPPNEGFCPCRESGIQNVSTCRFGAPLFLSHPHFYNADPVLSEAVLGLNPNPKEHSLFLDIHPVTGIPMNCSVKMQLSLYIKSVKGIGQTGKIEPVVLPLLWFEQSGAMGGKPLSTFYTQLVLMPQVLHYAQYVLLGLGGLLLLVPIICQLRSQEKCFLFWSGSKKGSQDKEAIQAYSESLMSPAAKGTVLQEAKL

| AC50 | Compound | other results |
| --- | --- | --- |
| 10.3 µM | C[C@@H]1CN([C@H](C)CO)C(=O)c2cc(NC(=O)Cn3cnnn3)ccc2O[C@H]1CN(C)S(=O)(=O)c1ccc(Cl)cc1 | – |
| 0.297 µM | Cc1noc(C)c1S(=O)(=O)Nc1ccc2c(c1)C(=O)N([C@H](C)CO)C[C@@H](C)[C@H](CN(C)S(=O)(=O)c1ccc(Cl)cc1)O2 | – |
| > 70 µM (inactive) | C[C@@H]1CN([C@H](C)CO)C(=O)c2cc(NC(=O)CCCN(C)C)ccc2O[C@H]1CN(C)S(=O)(=O)c1ccc(Cl)cc1 | – |
| 7.1 µM | Cc1noc(C)c1NC(=O)Nc1ccc2c(c1)C(=O)N([C@H](C)CO)C[C@@H](C)[C@H](CN(C)S(=O)(=O)c1ccc(Cl)cc1)O2 | – |
| 2.06 µM | C[C@@H]1CN([C@H](C)CO)C(=O)c2cc(NC(=O)C3CC3)ccc2O[C@H]1CN(C)S(=O)(=O)c1ccc(Cl)cc1 | – |
| 3.16 µM | C[C@@H]1CN([C@H](C)CO)C(=O)c2cc(NS(=O)(=O)c3ccccc3)ccc2O[C@H]1CN(C)S(=O)(=O)c1ccc(Cl)cc1 | – |
| 0.0304 µM | C[C@@H]1CN([C@H](C)CO)C(=O)c2cc(NC(=O)C3CCCCC3)ccc2O[C@H]1CN(C)S(=O)(=O)c1ccc(Cl)cc1 | – |
| 0.123 µM | CC(C)NC(=O)Nc1ccc2c(c1)C(=O)N([C@H](C)CO)C[C@@H](C)[C@H](CN(C)S(=O)(=O)c1ccc(Cl)cc1)O2 | – |
| 0.304 µM | COc1ccc(NC(=O)Nc2ccc3c(c2)C(=O)N([C@H](C)CO)C[C@@H](C)[C@H](CN(C)S(=O)(=O)c2ccc(Cl)cc2)O3)cc1 | – |
| 8.91 µM | C[C@H](CO)N1C[C@H](C)[C@@H](CN(C)S(=O)(=O)c2ccc(Cl)cc2)Oc2ccc(NC(=O)Cc3cn(C)c4ccccc34)cc2C1=O | – |
| 3.77 µM | C[C@@H]1CN([C@H](C)CO)C(=O)c2cc(NS(=O)(=O)c3cccs3)ccc2O[C@H]1CN(C)S(=O)(=O)c1ccc(Cl)cc1 | – |
| 3.39 µM | C[C@@H]1CN([C@H](C)CO)C(=O)c2cc(NS(=O)(=O)c3cn(C)cn3)ccc2O[C@H]1CN(C)S(=O)(=O)c1ccc(Cl)cc1 | – |
| 4.95 µM | C[C@@H]1CN([C@H](C)CO)C(=O)c2cc(NC(=O)CCN3CCOCC3)ccc2O[C@H]1CN(C)S(=O)(=O)c1ccc(Cl)cc1 | – |
| 0.0708 µM | C[C@@H]1CN([C@H](C)CO)C(=O)c2cc(NC(=O)Nc3ccc(F)cc3)ccc2O[C@H]1CN(C)S(=O)(=O)c1ccc(Cl)cc1 | – |
| 0.628 µM | C[C@@H]1CN([C@H](C)CO)C(=O)c2cc(N(C)C)ccc2O[C@H]1CN(C)S(=O)(=O)c1ccc(Cl)cc1 | – |
| 0.912 µM | C[C@@H]1CN([C@@H](C)CO)C(=O)c2cc(NC(=O)Cc3cn(C)c4ccccc34)ccc2O[C@H]1CN(C)S(=O)(=O)c1ccc(Cl)cc1 | – |
| 0.593 µM | C[C@@H]1CN([C@H](C)CO)C(=O)c2cc(NC(=O)c3ccncc3)ccc2O[C@H]1CN(C)S(=O)(=O)c1ccc(Cl)cc1 | – |
| 0.354 µM | C[C@@H]1CN([C@H](C)CO)C(=O)c2cc(NC(=O)NC3CCCCC3)ccc2O[C@H]1CN(C)S(=O)(=O)c1ccc(Cl)cc1 | – |

More lines, now with the values behind:

| Compound | AC50 | other results |
| --- | --- | --- |
| CNC[C@@H]1OCCCC[C@@H](C)Oc2ccc(NS(=O)(=O)c3ccc(Cl)cc3)cc2C(=O)N([C@H](C)CO)C[C@H]1C | – | activity change, negative = inhibition (at 35 µM (top of the series)): inactive |
| COc1ccc(S(=O)(=O)Nc2ccc3c(c2)C(=O)N([C@H](C)CO)C[C@@H](C)[C@H](CN(C)S(=O)(=O)c2ccc(Cl)cc2)O3)cc1 | 2.69 µM | – |
| Cc1ccccc1-c1ccc2c(c1)O[C@H](CN(C)C(=O)Nc1ccc(F)cc1)[C@H](C)CN([C@H](C)CO)S2(=O)=O | – | activity change, negative = inhibition (at 35 µM (top of the series)): inactive |
| C[C@H]1CN([C@@H](C)CO)C(=O)c2cc(NC(=O)Cc3cn(C)c4ccccc34)ccc2O[C@H]1CN(C)S(=O)(=O)c1ccc(Cl)cc1 | 12.3 µM | – |
| COc1ccc(CN(C)C[C@@H]2Oc3ccc(NC(=O)Cc4cn(C)c5ccccc45)cc3C(=O)N([C@H](C)CO)C[C@H]2C)cc1 | 2.55 µM | – |
| C[C@H](C(=O)NC1CCCC1)N(C(=O)Cn1nnc(-c2ccc3c(c2)OCO3)n1)C1CCCCC1 | 0.0374 µM | – |
| C[C@@H]1CN([C@H](C)CO)C(=O)c2cc(NC(=O)Cc3cn(C)c4ccccc34)ccc2O[C@H]1CN(C)Cc1ccc(-c2ccccc2)cc1 | – | activity change, negative = inhibition (at 35 µM (top of the series)): inactive |
| C[C@@H]1CN([C@H](C)CO)C(=O)c2cc(NC(=O)Cc3cn(C)c4ccccc34)ccc2O[C@H]1CN(C)C(=O)NC1CCCCC1 | 9.18 µM | – |
| C[C@@H]1CN([C@@H](C)CO)C(=O)c2cc(NC(=O)Cc3cn(C)c4ccccc34)ccc2O[C@@H]1CN(C)S(=O)(=O)c1ccc(Cl)cc1 | 10 µM | – |
| C[C@H](CO)N1C[C@H](C)[C@H](CN(C)S(=O)(=O)c2ccc(Cl)cc2)Oc2ccc(NC(=O)Cc3cn(C)c4ccccc34)cc2C1=O | – | activity change, negative = inhibition (at 35 µM (top of the series)): inactive |
| C[C@@H]1CN([C@H](C)CO)C(=O)c2cc(NC(=O)Cc3cn(C)c4ccccc34)ccc2O[C@H]1CN(C)S(=O)(=O)c1ccc(F)cc1 | 1.11 µM | – |
| C[C@@H]1CN([C@H](C)CO)C(=O)c2cc(NC(=O)Cc3cn(C)c4ccccc34)ccc2O[C@H]1CN(C)Cc1ccc(C(=O)O)cc1 | 11.8 µM | – |
| O=C(C[C@@H]1CC[C@@H](NC(=O)CC2CC2)[C@H](CO)O1)NCc1ccc(Cl)cc1 | > 70 µM (inactive) | – |
| C[C@@H]1CN([C@H](C)CO)C(=O)c2cc(NC(=O)Cc3cn(C)c4ccccc34)ccc2O[C@H]1CN(C)CC1CCCCC1 | 9.24 µM | – |
| C[C@@H]1CN([C@H](C)CO)C(=O)c2cc(NC(=O)CCCCCC(=O)Nc3ccccc3N)ccc2O[C@H]1CN(C)S(=O)(=O)c1ccc(Cl)cc1 | 0.563 µM | – |
| C[C@@H]1CN([C@@H](C)CO)C(=O)Cc2cc(NC(=O)CCCN(C)C)ccc2O[C@H]1CN(C)Cc1ccncc1 | > 70 µM (inactive) | – |
| COc1ccc(-c2nnn(CC(=O)N(C3CCCCC3)C(C)C(=O)NC3CCCCC3)n2)cc1OC (configuration not stated) | 0.2 µM | – |
| C[C@@H]1CN([C@H](C)CO)C(=O)c2cc(NC(=O)Cc3cn(C)c4ccccc34)ccc2O[C@H]1CN(C)S(=O)(=O)c1ccc(Cl)cc1 | 0.174 µM | – |
| CO[C@H]1CN(C)C(=O)c2cc(NC(=O)c3ccccc3F)ccc2OC[C@@H](C)N(C(C)=O)C[C@@H]1C | > 70 µM (inactive) | – |
| CO[C@@H]1CN(C)C(=O)c2ccc(NC(=O)C3CC3)cc2OC[C@@H](C)N(Cc2ccncc2)C[C@H]1C | – | activity change, negative = inhibition (at 35 µM (top of the series)): inactive |
| C[C@@H]1CN([C@H](C)CO)C(=O)c2cc(NC(=O)Nc3ccc(C(F)(F)F)cc3)ccc2O[C@H]1CN(C)S(=O)(=O)c1ccc(Cl)cc1 | – | activity change, negative = inhibition (at 35 µM (top of the series)): inactive |
| C[C@@H]1CN([C@@H](C)CO)C(=O)c2cc(NC(=O)NC3CCCCC3)ccc2O[C@H]1CN(C)Cc1ccncc1 | 10.7 µM | – |

| Compound | AC50 | other results |
| --- | --- | --- |
| C[C@@H]1CN([C@@H](C)CO)C(=O)Cc2cc(NS(C)(=O)=O)ccc2O[C@@H]1CN(C)Cc1ccc(C(F)(F)F)cc1 | 22.3 µM | – |
| C[C@H]1CN([C@@H](C)CO)C(=O)c2cc(NC(=O)Cc3cn(C)c4ccccc34)ccc2O[C@@H]1CN(C)S(=O)(=O)c1ccc(Cl)cc1 | 17.4 µM | – |
| COCC(=O)N1CCc2cc(-c3csc(NC(=O)c4cc(OC)cc(OC)c4)n3)ccc21 | < 0.015 µM | – |
| Cc1noc(C)c1NC(=O)N(C)C[C@H]1Oc2cc(C#CCC3CCCC3)ccc2S(=O)(=O)N([C@H](C)CO)C[C@@H]1C | 0.094 µM | – |
| CCCNC(=O)N(C)C[C@@H]1Oc2cc(-c3cncnc3)ccc2S(=O)(=O)N([C@@H](C)CO)C[C@@H]1C | – | activity change, negative = inhibition (at 35 µM (top of the series)): inactive |
| C[C@@H]1CN([C@H](C)CO)C(=O)c2cc(NC(=O)Cc3cn(C)c4ccccc34)ccc2O[C@H]1CN(C)C | 17.9 µM | – |
| O=C(C[C@H]1CC[C@H](NC(=O)CC2CC2)[C@@H](CO)O1)NCc1ccc(Cl)cc1 | > 70 µM (inactive) | – |
| C[C@@H]1CN([C@H](C)CN(C)C)C(=O)c2cc(NC(=O)Cc3cn(C)c4ccccc34)ccc2O[C@H]1CN(C)S(=O)(=O)c1ccc(Cl)cc1 | – | activity change, negative = inhibition (at 35 µM (top of the series)): inactive |
| Cc1ccc(S(=O)(=O)Nc2ccc3c(c2)C(=O)N([C@H](C)CO)C[C@@H](C)[C@H](CN(C)S(=O)(=O)c2ccc(Cl)cc2)O3)cc1 | – | activity change, negative = inhibition (at 35 µM (top of the series)): inactive |
| C[C@@H]1CN([C@H](C)CO)C(=O)c2cc(NC(=O)Cc3cn(C)c4ccccc34)ccc2O[C@H]1CN(C)C(=O)Nc1ccc2c(c1)OCO2 | 4.6 µM | – |
| C[C@@H]1CN([C@H](C)CO)C(=O)c2cc(NC(=O)Cc3cn(C)c4ccccc34)ccc2O[C@H]1CN(C)C(=O)Nc1ccc(F)cc1 | 1.56 µM | – |
| C[C@@H]1CN([C@H](C)CO)C(=O)c2cc(NS(=O)(=O)c3ccc(F)cc3)ccc2O[C@H]1CN(C)S(=O)(=O)c1ccc(Cl)cc1 | 13.7 µM | – |
| C[C@@H]1CN([C@H](C)CO)C(=O)c2cc(NC(=O)Cc3cn(C)c4ccccc34)ccc2O[C@H]1CN(C)C(=O)Nc1ccccc1 | 4.92 µM | – |
| CC(C)NC(=O)Nc1cccc2c1O[C@@H](CN(C)Cc1ccc(C(F)(F)F)cc1)[C@@H](C)CN([C@@H](C)CO)C2=O | – | activity change, negative = inhibition (at 35 µM (top of the series)): inactive |
| C[C@@H]1CN([C@@H](C)CO)C(=O)Cc2cc(NS(=O)(=O)c3cn(C)cn3)ccc2O[C@H]1CN(C)Cc1ccc(Cl)c(Cl)c1 | – | activity change, negative = inhibition (at 35 µM (top of the series)): inactive |
| Cc1noc(C)c1NC(=O)N(C)C[C@@H]1Oc2ccc(NC(=O)Cc3cn(C)c4ccccc34)cc2C(=O)N([C@H](C)CO)C[C@H]1C | 6.97 µM | – |
| C[C@@H]1CN([C@H](C)CO)C(=O)c2cc(NC(=O)Cc3cn(C)c4ccccc34)ccc2O[C@H]1CN(C)Cc1ccc(Cl)c(Cl)c1 | – | activity change, negative = inhibition (at 11 µM (top of the series)): inactive |
| COc1cc(OC)cc(C(=O)Nc2nc(-c3ccc4c(c3)CCN4C(=O)CN3CCOCC3)cs2)c1 | < 0.015 µM | – |
| C[C@@H]1CN([C@H](C)CO)C(=O)c2cc(NC(=O)Cc3cn(C)c4ccccc34)ccc2O[C@H]1CN(C)S(=O)(=O)c1ccccc1 | 0.215 µM | – |
| C[C@@H]1CN([C@H](C)CO)C(=O)c2cc(NC(=O)Cc3cn(C)c4ccccc34)ccc2O[C@H]1CN(C)S(=O)(=O)c1cccs1 | 2.36 µM | – |
| C[C@@H]1CN([C@H](C)CO)S(=O)(=O)c2ccc(C3=CCCCC3)cc2O[C@@H]1CN(C)C(=O)Nc1ccc2c(c1)OCO2 | – | activity change, negative = inhibition (at 35 µM (top of the series)): inactive |
| C[C@@H]1CN([C@H](C)CO)C(=O)c2cc(NC(=O)Nc3ccccc3)ccc2O[C@H]1CN(C)S(=O)(=O)c1ccc(Cl)cc1 | – | activity change, negative = inhibition (at 35 µM (top of the series)): inactive |
